Our source for the cytotoxicity values is ChEMBL document CHEMBL4513216, “Probing the Open Global Health Chemical Diversity Library for Multistage-Active Starting Points for Next-Generation Antimalarials” (ACS Infect Dis, 2020).

The structures appear in SMILES notation.

A short description of the data set: Toxicity liver stage against HepG2, at 10uM. Type of data set: cell-based. The arrangement: test concentration 10 uM, cell line HepG2-A16-CD81EGFP. The following applies: human, HepG2-A16-CD81EGFP cells; read-out: INHIBITION
The gist of the method: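 Uninfected HepG2-A16-CD81EGFP cells, 3 × 10^3 per well, 1536-well, plated on prespotted compound at 10 μM final, parasite-free screening media added to match infected plates; puromycin 10 μM positive, DMSO 0.5% negative; run in parallel with 48 h PbLuc assay at 37 °C, 5% CO2; viability by CellTiter-Glo luminescence, normalized to controls.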
As for `COc1cccc(-c2noc(-c3ccc(NCCCO)nc3)n2)c1OC`, the cytotoxicity at 10 µM is -1.5%.
For the molecule `CCc1ncc2c(n1)CN(c1nnc(C)c(C)c1C#N)CC2`, the cytotoxicity at 10 µM is -134%.
On to `Cc1cc(C)cc(C(=O)Nc2cccc(CN3CCCC3C(N)=O)c2)c1` (stereo unspecified), for which the cytotoxicity at 10 µM was 4.38%.
As for `Cc1cc(N[C@H]2CCCC[C@@H]2O)n2nccc2n1`, the cytotoxicity at 10 µM was -1.42%.
The result for `O=C(CCc1nccs1)N1CCCC(N2CCNC2=O)C1` (stereo unspecified) reads -18.3%.
For the molecule `O=C(NCc1ccnc(OCC2CC2)c1)C1Cc2ccccc2O1` (stereo unspecified), the cytotoxicity at 10 µM is -0.483%.
As for `Cc1ccc(N(CC(=O)c2ccc(Br)cc2)C2=NCCCCC2)cc1`, the cytotoxicity at 10 µM came out at 36.5%.
The result for `CCNC(=O)Nc1ccc2c(ccn2CC(=O)N(CC)CC)c1` reads -0.421%; that for `COCCOc1ncccc1-c1noc([C@@H]2CCCN2C2CCC2)n1`, -7.68%.
To `Cc1nnc(C(C)N2CCN(Cc3noc(C(C)(C)C)n3)CC2)o1` (stereo unspecified) belongs -13.3%.
As for `CC(C)(C)C(=O)NCCC(=O)NCCc1ccn(-c2ccccc2)n1`, the cytotoxicity at 10 µM was -8.89%.
To `Cc1ccc(S(=O)(=O)NC(=O)COc2cccc(C#N)c2)c(C)c1` belongs 3.73%; to `CS(=O)(=O)N1CCOCC2(CN(Cc3nccs3)CCO2)C1` (stereo unspecified), 7.49%; to `O=C(NCc1ccccc1)c1nc2c(o1)CN(C(=O)c1cccnc1)C2`, -76.9%.
`Cn1c(=O)cc(C(=O)NC(Cc2ccsc2)c2cccnc2)[nH]c1=O` (stereo unspecified): the cytotoxicity at 10 µM came to 0.913%.
With `CS(=O)(=O)CCCOc1cccc(-n2cccn2)c1`, the cytotoxicity at 10 µM was -9.22%.
`Cc1cccc(-c2nnc(C(C)N3CCn4c(C)nnc4C3)o2)c1` (stereo unspecified): the cytotoxicity at 10 µM is 0.131%.
The result for `COC1CCN(S(=O)(=O)N2CC[C@@](O)(C3CCC3)[C@H](C)C2)CC1` reads 6.8%; that for `c1cncc(COC[C@H]2CC[C@H]3[C@H](CCN3Cc3nccs3)O2)c1`, -69.6%.
The result for `Cc1nnc(CN2CCCC2c2ccsc2)o1` (stereo unspecified) reads 3.22%; that for `COc1ccc(CN2CCC3(CC2)CC(CC(=O)NC(C)C)CO3)cc1` (stereo unspecified), -1.27%.
Take `Cc1ccc(OCC(=O)Nc2ccc(S(C)(=O)=O)cc2)cc1C`: the cytotoxicity at 10 µM was -2.4%.
`CN(C)C(=O)c1c[nH]nc1C1CCN(S(=O)(=O)c2ccccc2)CC1`: the cytotoxicity at 10 µM was -0.358%.
To `CCn1nc(CC(C)C)cc1C(=O)NCCn1cccc1` belongs -5.94%; to `CC(=O)NCCC1CCCCN1S(=O)(=O)c1cccc(C#N)c1` (stereo unspecified), -10.8%.
With `CC(C)(C)CC(=O)Nc1ccccc1SCC(N)=O`, the cytotoxicity at 10 µM was -138%.
For `O=C(Nc1ccc(Cl)cn1)C1CCCN(Cc2ccccn2)C1` (stereo unspecified), the cytotoxicity at 10 µM is -10.5%.
To `CCc1ccc2c(C3CN(CC4CCC4)C3)ncn2c1` belongs 7.11%; to `O=C(c1n[nH]c2c1CN(C1CCOC1)CC2)N1CCCC1` (stereo unspecified), -1.07%; to `Cc1nn(C)c(Cl)c1C1CCCN1C(=O)c1ccnn1C` (stereo unspecified), -4.87%.
To `CC(=O)N1CCCC(C(=O)N2Cc3nc(C)n(C)c(=O)c3C2)C1` (stereo unspecified) belongs -3.65%.
The result for `CN1CCN(C(=O)c2ncn3c2CN(C)S(=O)(=O)c2ccccc2-3)CC1` reads -153%.
Regarding `COCCOc1ccc(NC(=O)N2CCCC2c2ccncc2)cn1` (stereo unspecified), the cytotoxicity at 10 µM was -3.49%.
In the case of `COc1cccc(C(O)CN2CCN(C(=O)c3ccsc3)CC2)c1` (stereo unspecified), the cytotoxicity at 10 µM is -48.1%.
To `N#Cc1ccc(C(=O)O)nc1C=Cc1cccc(Cl)c1` belongs 13%.
To `Cc1ccc(S(N)(=O)=O)cc1C(=O)NC1CCN(C2CC2)CC1` belongs 13.3%; to `CN1N=C(C(=O)NCc2ccc3c(c2)CCCN3C)CCC1=O`, -0.602%.
With `O=C(NCC1CCOCC1)[C@@H]1C[C@@H]2[C@@H](CCN2Cc2ccoc2)O1`, the cytotoxicity at 10 µM is 5%.
To `O=C(CN1CCC(C(=O)c2cc(F)ccc2F)CC1)NC1CCCC1` belongs 4.93%.
As to `CNC(=O)C1(c2cnccn2)CCCN1C(=O)c1cccc(F)c1` (stereo unspecified), the cytotoxicity at 10 µM is -29.6%.
Regarding `Nc1cc2c(nn1)CCN(C(=O)c1cccnc1Oc1ccccc1)C2`, the cytotoxicity at 10 µM is -11.6%.
The result for `CC(C)(NCc1cccc(C(N)=O)c1)c1ccc2c(c1)OCO2` reads 3.15%; that for `CS(=O)(=O)CCN(CC1CCCO1)C1CCCC1` (stereo unspecified), 4.4%.
The result for `CCOc1ccc(C(F)(F)F)cc1NC(=O)N1CCNC(=O)C1` reads -1.11%; that for `COc1ccc(-c2ccc(C(=O)O)c(F)c2)c(F)c1`, -0.378%; that for `O=C(Cn1nc(-c2cccs2)ccc1=O)N1CCCCCC1`, -2.7%.
To `C[S+]([O-])c1nncn1CC(=O)c1cccc(Br)c1` (stereo unspecified) belongs 1.08%; to `c1cnc(N2Cc3nccn3CC(COc3cccnc3)C2)nc1` (stereo unspecified), 10.7%.
With `Cc1cccc(OCCNC(=O)CN2CCCC2Cn2cncn2)c1` (stereo unspecified), the cytotoxicity at 10 µM is -4.03%.
In the case of `CO[C@H]1COCCN(C(=O)c2ccno2)C1`, the cytotoxicity at 10 µM is 2.42%.
The result for `Cc1csc(N2CCN(CC(=O)Nc3nncs3)CC2C)n1` (stereo unspecified) reads -7.44%; that for `O=C(NCC1CC1)C1=NOC2(CCN(Cc3ccsc3)C2)C1` (stereo unspecified), 1.47%; that for `CC(NC(=O)NCCCO)c1ccc2c(c1)NC(=O)CO2` (stereo unspecified), -3.05%.
To `CCc1nnc(Nc2cccc(C3CCN(CCO)CC3)n2)s1` belongs -6.41%; to `CC(C)CN1C[C@@H]2C[C@H](C(=O)NC3CCC3)[C@H](C1)O2`, 2.37%.
`Cc1ccc(OCC(=O)N2CCN[C@H]3CS(=O)(=O)C[C@H]32)cn1`: the cytotoxicity at 10 µM was -2.7%.
The result for `CC(C)CCOCCNC(=O)Nc1ccc(F)c(C(N)=O)c1` reads -11.6%; that for `O=C(c1cn(-c2ccc(F)cc2)nn1)N1CCCC(n2cccn2)C1` (stereo unspecified), -3.56%; that for `CCCc1nc(C)c(C(=O)NS(=O)(=O)c2ccc(C#N)cc2)s1`, -12%.
As to `CC(C)n1ncc2c1NC(=O)CC21C(=O)Nc2c(Cl)cc(Cl)cc21` (stereo unspecified), the cytotoxicity at 10 µM worked out at 3.38%.
To `COC(=O)N1CCCCC1C(=O)N1CCN(c2ncccc2C)CC1` (stereo unspecified) belongs 3.37%; to `CC(C)NC(=O)C1CN(C(=O)c2ccccc2)CC12CCOCC2` (stereo unspecified), -82.6%; to `CC(C)N1CCC(N2CCC(C(=O)N(C)C)CC2)CC1`, 4.71%.
On to `Cc1csc(NC(=O)CN(C)CC2CCCN2c2cccnn2)n1` (stereo unspecified), for which the cytotoxicity at 10 µM is -5.82%.
As to `c1snnc1CN1C[C@H]2CCC[C@@H](CN3CCOCC3)[C@H]2C1`, the cytotoxicity at 10 µM is -116%.
To `NC(=O)CN1CCCC(C(=O)N2CCC(Oc3ncccn3)CC2)C1` (stereo unspecified) belongs -41.6%; to `Cc1ccc2c(c1)c(CNC(=O)C1CC(=O)N(C3CCCC3)C1)nn2C` (stereo unspecified), -19.9%.
In the case of `COc1cc(C(=O)N(C)C)ccc1NC(=O)c1ccsc1`, the cytotoxicity at 10 µM was -2.53%.
As for `Cc1c[nH]c(C(=O)N2CCC(c3nnc(CN(C)CCO)n3C)CC2)c1`, the cytotoxicity at 10 µM was -3.52%.
Regarding `CC(C)c1nc(C2CCCN(C(=O)CCc3cscn3)C2)no1` (stereo unspecified), the cytotoxicity at 10 µM is -17.2%.
`CC(C)CC(=O)NCCCc1cc(N)n(-c2ccccc2)n1`: the cytotoxicity at 10 µM was -5.29%.
The result for `O=C1C(NS(=O)(=O)c2cccc(F)c2)CCN1Cc1ccccc1` (stereo unspecified) reads -1.67%; that for `O=C(C1CCOc2ccccc2C1)N1Cc2cnn(CCO)c2C1` (stereo unspecified), 4.61%; that for `NC(=O)N1CCCC1COC(=O)c1cc(F)ccc1F` (stereo unspecified), -0.743%.
Regarding `O=C(Nc1cccnc1)[C@@H]1C[C@H]2OCC[C@H]2N(Cc2ccsc2)C1`, the cytotoxicity at 10 µM amounted to 2.88%.
To `CCCc1noc(CN(C)Cc2ccc3c(c2)OCO3)n1` belongs -11.1%; to `COC1CCCN(C2CCN(c3cccc(-c4csc(C)n4)c3)CC2)C1` (stereo unspecified), 0.929%.
The result for `COCc1nc(-c2ccc(S(=O)(=O)N3CCCC3)cc2)cs1` reads -49.8%; that for `Cc1cc(N2CCC(c3n[nH]c4nccnc34)CC2)ncn1`, -25.6%; that for `c1cc(CNCCC2CCCO2)ccn1` (stereo unspecified), -0.95%.
As for `c1ccc2sc(N3CCN(c4ncnc5c4CCC5)CC3)nc2c1`, the cytotoxicity at 10 µM is 56.7%.
The result for `CC(=O)c1cn(CCC(=O)NCCC(=O)O)c2ccccc12` reads 7.13%.
To `O[C@@]1(CN2CCN(Cc3ccncc3)CC2)CCCN2CCCC[C@@H]21` belongs 8.91%; to `CCS(=O)(=O)N1CCC2(CC1)CC(Oc1ccccn1)CO2` (stereo unspecified), -1.58%; to `CC(C)(CNC(=O)c1ccco1)CNC(=O)c1ccco1`, -3.97%.
To `N[C@@H]1c2ccccc2C2(CCN(c3cccc(C(F)(F)F)n3)CC2)[C@H]1O` belongs 0.243%; to `Cc1cnn(CC2CCCN2Cc2noc(C(C)C)n2)c1` (stereo unspecified), -1.67%.
On to `CN(C)C(=O)C1CN(Cc2cscn2)CCN(S(C)(=O)=O)C1` (stereo unspecified), for which the cytotoxicity at 10 µM was -6.46%.
To `CN(Cc1ccc(OCC(=O)N2CCOCC2)cc1)S(C)(=O)=O` belongs 4.64%; to `Cc1cc(N(C)CCN(C)C2CCCC2)n2nc(C)cc2n1`, -6.09%.
To `c1ccc(Cn2cccn2)c(CN2CCCCC2CCn2ccnc2)c1` (stereo unspecified) belongs -12%; to `COc1ccccc1CNC(=O)CNc1ccccc1C(C)=O`, 4.7%.
To `O=C(Nc1ccc(-n2ccc(C(=O)O)n2)cc1)c1ccccc1` belongs -139%; to `Cc1ccc(F)c2c1N(C(=O)c1ccc(S(C)(=O)=O)cc1)CCC2`, 2.97%.
Take `Cc1ccc2cc(C(=O)NCCn3nc4ccccn4c3=O)[nH]c2c1`: the cytotoxicity at 10 µM was found to be 2.95%.
To `Cc1nc(CC(=O)NCc2csc(N3CCCC3)n2)cs1` belongs -5.26%.
